Reference: ChEMBL document CHEMBL4414568, “Development of Novel Irreversible Pyruvate Kinase M2 Inhibitors” (J Med Chem, 2019)
Calls of active or inactive are those of the source. The rule behind the calls is not given here.

Tests used:
PC-9 [1] = test: Induction of basal oxygen consumption rate in human PC9 cells at 0.25 to 1 uM measured after 4 hrs in absence of glucose by seahorse XF96 flux analyser based assay; assay type: functional, cell-based
Outline: (§1)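 PC-9 cells, 5 × 10^4 per well, seeded 24 h ahead, then treated with DMSO or compound at 0.25, 0.5 or 1 µM for 4 h at 37 °C. Cells held 1 h without CO2 in glycolysis medium. Seahorse glycolysis stress test with serial injections of 10 mM glucose, oligomycin and 50 mM 2-DG; ECAR and OCR recorded together. Six wells per point.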

PC-9 [2] = test: Antitumor activity against human PC9 cells xenografted in athymic nude mouse assessed as reduction in tumor weight at 10 mg/kg, ip administered once daily for 25 days measured post-last dose; assay type: functional, organism-based
Outline: (§2)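 Female nude mice, 6 weeks old, given s.c. 1 × 10^6 PC-9 cells in Matrigel (1:1). From day 7, once-daily i.p. vehicle or 10 mg/kg compound in sterile water with 0.5% methylcellulose and 0.1% Tween-80, n = 8 per group, for 25 days. Tumor volume and body weight followed, tumors weighed at end.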

[3] = biological target: T1, Citrate synthase, mitochondrial (Homo sapiens) (UniProt O75390); test: Binding affinity to CS in human PC9 cells incubated for 1 hr by ABPP-SILAC assay; assay type: cell-based
T1 sequence (whole entry): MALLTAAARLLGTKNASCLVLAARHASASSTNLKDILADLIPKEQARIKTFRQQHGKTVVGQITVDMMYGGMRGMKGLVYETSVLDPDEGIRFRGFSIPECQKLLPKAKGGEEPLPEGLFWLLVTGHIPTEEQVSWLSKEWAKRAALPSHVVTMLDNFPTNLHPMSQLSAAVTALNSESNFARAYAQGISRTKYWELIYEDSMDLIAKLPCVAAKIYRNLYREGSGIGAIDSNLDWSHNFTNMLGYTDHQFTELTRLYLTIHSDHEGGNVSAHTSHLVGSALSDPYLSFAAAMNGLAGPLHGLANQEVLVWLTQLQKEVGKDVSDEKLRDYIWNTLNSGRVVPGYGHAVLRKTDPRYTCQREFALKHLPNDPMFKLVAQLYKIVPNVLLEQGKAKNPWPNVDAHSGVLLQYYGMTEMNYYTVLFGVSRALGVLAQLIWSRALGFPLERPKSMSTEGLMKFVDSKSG
Outline: (§3)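 PC-9 cells passaged at least six times in SILAC DMEM with 10% dialyzed FBS plus 100 µg/mL light or 13C/15N-labeled Arg/Lys. Heavy cells got ABPP probe (1 µM) and light cells DMSO, 1 h at 37 °C. Cells mixed 1:1, sonicated, spun at 100,000g, protein normalized to 1 mg/mL. Click biotin-azide, streptavidin bead pulldown 16 h at 4 °C, SDS-PAGE, on-bead trypsin digestion, LC-MS/MS.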

PC-9 [4] = test: Antiproliferative activity against human PC9 cells harboring EGFR mutant assessed as reduction in cell viability incubated for 24 hrs by MTT assay; assay type: functional, cell-based; settings: PC-9, 24 h
Outline: (§4)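 Cells seeded at 3,500 per well in 10% FBS and left overnight, then exposed to test agent or vehicle in 5% FBS for 24 h. MTT added for 1 h, then medium swapped for DMSO and absorbance read at 560 nm. Viability given as percent of vehicle-treated control. Run in triplicate.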

Mus musculus = test: In vivo inhibition of PKM2 in human PC9 cells xenografted in athymic nude mouse assessed as reduction in beta-catenin expression at 10 mg/kg, ip administered once daily for 25 days measured post-last dose by Western blot analysis; assay type: functional, organism-based
Outline: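 Tumors from PC-9 xenograft nude mice given 10 mg/kg i.p. daily or vehicle for 25 days (n = 8 per group) were lysed for Western blots of PKM2, EGFR, Stat3 and β-catenin. Bands quantified by ImageJ and normalized to GAPDH.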

PC-9 [5] = test: Down regulation of PKM2 expression in human PC9 cells incubated for 24 hrs by Western blot analysis; assay type: functional, cell-based
Outline: (§5)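 PC-9 cells seeded at 5 × 10^5 cells/mL; after 24 h given 0–1 µM compound or DMSO for 24 h. Lysates run on 10% SDS-PAGE, transferred to nitrocellulose, probed for PKM2, EGFR, p-STAT3, STAT3, p-β-catenin, β-catenin and β-actin with HRP secondaries, ECL detection.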

[6] = biological target: L-lactate dehydrogenase A chain (Homo sapiens) (UniProt P00338); test: Binding affinity to LDHA in human PC9 cells incubated for 1 hr by ABPP-SILAC assay; assay type: cell-based; outline: as §3
NCI-H460 = test: Antiproliferative activity against human H460 cells expressing wild type EGFR assessed as reduction in cell viability incubated for 24 hrs by MTT assay; assay type: functional, cell-based; settings: NCI-H460, 24 h; outline: as §4
Pyruvate kinase PKM [7] = biological target: T2, Pyruvate kinase PKM (Homo sapiens, UniProt P14618); test: Inhibition of N-(4-(3-(3-(Methylamino)-3-oxopropyl)-5-(4'-(prop-2-yn-1-yloxy)-[1,1'-biphenyl]-4-yl)-1H-pyrazol-1-yl)phenyl)propiolamide binding to PKM2 in human PC9 cells at 1 uM preincubated for 1 hr followed by probe addition and measured after 1 hr using antibody by Western blot analysis; assay type: cell-based
T2 sequence (P14618 2-531 limits assumed): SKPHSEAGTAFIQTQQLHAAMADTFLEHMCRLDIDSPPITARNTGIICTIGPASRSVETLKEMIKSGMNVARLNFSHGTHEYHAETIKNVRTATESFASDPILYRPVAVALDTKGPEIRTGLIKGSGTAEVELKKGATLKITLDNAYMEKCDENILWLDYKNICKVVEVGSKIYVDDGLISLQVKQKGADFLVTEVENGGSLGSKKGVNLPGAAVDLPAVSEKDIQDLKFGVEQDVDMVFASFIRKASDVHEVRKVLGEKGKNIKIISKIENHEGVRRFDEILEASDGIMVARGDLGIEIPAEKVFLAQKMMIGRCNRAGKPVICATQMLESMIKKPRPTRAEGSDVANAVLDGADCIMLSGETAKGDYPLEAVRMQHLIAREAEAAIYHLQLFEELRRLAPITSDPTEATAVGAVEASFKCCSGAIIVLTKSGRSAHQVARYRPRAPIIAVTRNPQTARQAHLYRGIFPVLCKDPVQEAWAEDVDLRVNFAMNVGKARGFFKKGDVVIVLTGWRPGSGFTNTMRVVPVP
Outline: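 PC-9 cells pretreated with 1 µM compound or DMSO for 1 h, then alkyne probe added at 0.5, 1 or 2 µM for 1 h at 37 °C. Lysates put through Cu-catalysed click with biotin-azide, streptavidin beads 16 h at 4 °C, washes with 0.5% SDS/PBS, 10% SDS-PAGE and PKM2 Western blot.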

[8] = biological target: Alpha-enolase (Homo sapiens) (UniProt P06733); test: Binding affinity to ENOA in human PC9 cells incubated for 1 hr by ABPP-SILAC assay; assay type: cell-based; outline: as §3
Chain of Alpha-enolase (Homo sapiens) (P06733 whole entry): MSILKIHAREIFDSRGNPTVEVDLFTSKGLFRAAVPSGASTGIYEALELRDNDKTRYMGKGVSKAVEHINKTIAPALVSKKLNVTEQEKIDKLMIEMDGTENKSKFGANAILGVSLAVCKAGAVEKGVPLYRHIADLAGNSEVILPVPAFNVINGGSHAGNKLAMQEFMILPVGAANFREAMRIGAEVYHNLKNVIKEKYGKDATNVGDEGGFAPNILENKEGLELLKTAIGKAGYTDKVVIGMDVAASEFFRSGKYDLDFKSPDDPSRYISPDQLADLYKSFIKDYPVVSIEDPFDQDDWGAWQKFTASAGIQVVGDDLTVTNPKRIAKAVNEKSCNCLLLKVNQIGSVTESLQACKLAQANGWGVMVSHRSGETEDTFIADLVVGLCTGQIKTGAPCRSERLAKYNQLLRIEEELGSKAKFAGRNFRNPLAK

PC-9 [9] = test: Effect on basal extracellular acidification rate in human PC9 cells at 0.25 to 1 uM measured after 4 hrs in absence of glucose by seahorse XF96 flux analyser based assay; assay type: cell-based; settings: pc-9, 4 h; outline: as §1
Pyruvate kinase PKM [10] = biological target: T2, Pyruvate kinase PKM; test: Inhibition of PKM2 in human PC9 cells assessed as reduction in STAT3 phosphorylation at 0.5 uM incubated for 24 hrs by Western blot analysis; assay type: cell-based; outline: as §5
Pyruvate kinase PKM [11] = biological target: T2, Pyruvate kinase PKM; test: Inhibition of recombinant human PKM2 expressed in Escherichia coli at 0.125 to 0.5 uM using PEP as substrate incubated for 20 mins by OxiRed probe-based colorimetric assay relative to control
Outline: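 Recombinant PKM1 or PKM2 incubated with compound at room temperature for 20 min. Remaining activity measured by the same colorimetric kit: PEP + […], PK then pyruvate oxidase, H2O2 read-out. n = 3.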

[12] = Toxicity in athymic nude mouse xenografted with human PC9 cells assessed as reduction in body weight at 10 mg/kg, ip administered once daily for 25 days measured during compound dosing; assay type: organism-based; settings: in vivo, 600 h; outline: as §2
LNCaP = test: Antiproliferative activity against human LNCAP cells assessed as reduction in cell viability incubated for 24 hrs by MTT assay; assay type: functional, cell-based; outline: as §4
Pyruvate kinase PKM [13] = biological target: T2, Pyruvate kinase PKM; test: Inhibition of PKM2 in human PC9 cells assessed as increase in oxygen consumption rate at 0.25 to 1 uM preincubated for 4 hrs followed by glucose/oligomycin/2-DG addition and measured after 1 hr by seahorse XFe96 analyser based assay; assay type: cell-based; outline: as §1

Activity [3]: Active
IC50 (PC-9 [4]): 500 nM
Activity [6]: Active
IC50 (NCI-H460): 1500 nM
inhibition (Pyruvate kinase PKM [7]): Active
Activity [8]: Active
inhibition (Pyruvate kinase PKM [10]): inactive
inhibition (Pyruvate kinase PKM [11]): 30%
IC50 (LNCaP): > 2000 nM
inhibition (Pyruvate kinase PKM [13]): Active
SMILES: C#CC(=O)Nc1ccc(-n2nc(CCC(=O)NC)cc2-c2ccc(-c3ccc(C(F)(F)F)cc3)cc2)cc1
Activity (PC-9 [1]): Active
Activity (PC-9 [2]): Active
inhibition (Mus musculus): Active
Activity (PC-9 [5]): Dose-dependent effect
Activity (PC-9 [9]): Non-Toxic
Activity [12]: Non-Toxic
